Test results from ChEMBL document CHEMBL1132112, “Novel modifications in the alkenyldiarylmethane (ADAM) series of non-nucleoside reverse transcriptase inhibitors” (J Med Chem, 1999).

Assays:
[1] = test system: CCRF-CEM; experiment: Concentration inhibiting 50% of mock-infected CEM cells.; format: functional; details: Homo sapiens
How it was run: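 Uninfected (mock-infected) CEM-SS cultures exposed to drug. Viability by XTT, expressed as percent of drug-free control. CC50 is the concentration causing 50% cell death. Triplicates on each plate, two sister plates averaged.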

[2] = target: T1, Human immunodeficiency virus type 1 reverse transcriptase (Human immunodeficiency virus 1, UniProt Q72547); experiment: Inhibition of HIV-1 Reverse transcriptase using poly-(rc)-oligo(dg) as the template primer.
How it was run: (§1)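 Purified p66/51 HIV-1 reverse transcriptase. Inhibition read as incorporation of [32P]-TTP into poly(rA)·oligo(dT) or of [32P]GTP into poly(rC)·oligo(dG) homopolymer template-primer.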

[3] = test system: CEM-SS; experiment: 50% inhibitory concentration for cytopathicity of HIV-1 RF in CEM-SS cells; NA=Not active (EC50 uM); format: functional, cell-based, Homo sapiens
How it was run: (§2)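 CEM-SS cells infected with HIV-1 RF; drug-induced protection from viral cytopathic effect read by XTT, as percent of uninfected drug-free control. EC50 is the concentration giving 50% protection. Triplicate wells on each plate, two sister plates; the plate EC50s (each a triplicate average) were averaged. XTT results were confirmed by supernatant RT and p24 levels. NA means no inhibition up to the concentration cytotoxic to uninfected cells.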

[4] = target: T1, Human immunodeficiency virus type 1 reverse transcriptase; experiment: Inhibition of HIV-1 Reverse transcriptase using poly-(rc)-oligo(dg) as the template primer; NI=No inhibition
How it was run: (§3)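 Purified p66/51 HIV-1 reverse transcriptase. Inhibition read as incorporation of [32P]-TTP into poly(rA)·oligo(dT) or of [32P]GTP into poly(rC)·oligo(dG) homopolymer template-primer. IC50 taken as concentration giving 50% inhibition.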

[5] = target: T1, Human immunodeficiency virus type 1 reverse transcriptase; experiment: Inhibition of HIV-1 Reverse transcriptase using poly-(ra)-oligo(dt) as the template primer; no inhibition; how it was run: as §3
[6] = test system: CEM-SS; experiment: 50% inhibitory concentration for cytopathicity of HIV-1 RF in CEM-SS cells; NA=Not active; format: functional, cell-based, Homo sapiens; how it was run: as §2
[7] = target: T1, Human immunodeficiency virus type 1 reverse transcriptase; experiment: Inhibition of HIV-1 Reverse transcriptase using poly-(ra)-oligo(dt) as the template primer.; how it was run: as §1
[8] = Therapeutic index was determined for the compound as CC50/EC50; details: read-out: TI
How it was run: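 Ratio of CC50 (XTT viability, uninfected CEM-SS) to EC50 (XTT protection from HIV-1 RF cytopathicity in CEM-SS). Both values come from triplicates on each plate, two sister plates averaged. NA means no antiviral inhibition up to the cytotoxic concentration.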

[9] = test system: CEM-SS; experiment: 50% inhibitory concentration for cytopathicity of HIV-1 RF in CEM-SS cells.; format: functional, cell-based; details: Homo sapiens; how it was run: as §2
[10] = target: T1, Human immunodeficiency virus type 1 reverse transcriptase; experiment: Inhibition of HIV-1 Reverse transcriptase using poly-(ra)-oligo(dt) as the template primer; NI=No inhibition; how it was run: as §3

Row | SMILES | CC50 [1] | IC50 [2] | EC50 [3] | other results
1 | COC(=O)CCCCC(c1cc(Cl)c(OC)c(C(=O)OC)c1)c1cc(Cl)c(OC)c(C(=O)OC)c1 | 21.3 µM | 100 µM | Not Active | 
2 | CCC1(CCCC=C(c2cc(Cl)c(OC)c(C(=O)OC)c2)c2cc(Cl)c(OC)c(C(=O)OC)c2)OCCO1 | 19.9 µM |  | Not Active | IC50 [4]: Not Active; IC50 [5]: Not Active
3 | CCC1(CCC/C=C(\c2cc(Cl)c(OC)c(C=O)c2)c2cc(Cl)c(OC)c(CO)c2)OCCO1 | 5.8 µM | 31.6 µM |  | EC50 [6]: Not Active; IC50 [7]: No inhibition
4 | CCC(=O)CCCC=C(c1cc(Cl)c(OC)c(CO)c1)c1cc(Cl)c(OC)c(CO)c1 | 14.2 µM |  | Not Active | 
5 | CCNC(=O)OCCCCC=C(c1cc(Cl)c(OC)c(C(=O)OC)c1)c1cc(Cl)c(OC)c(C(=O)OC)c1 | 8.4 µM | 3.2 µM | Not Active | IC50 ([7]; read-out: IC50): 1.2 µM
6 | COC(=O)c1cc(C(=CCCCC=O)c2cc(Cl)c(OC)c(C(=O)OC)c2)cc(Cl)c1OC | 9.6 µM | 4.9 µM | Not Active | IC50 ([7]; read-out: IC50): 4.2 µM
7 | CCC(=O)CCCC=C(c1cc(Cl)c(OC)c(C=O)c1)c1cc(Cl)c(OC)c(C=O)c1 | 1.13 µM |  |  | EC50 [6]: Not Active
8 | COC(=O)CCCC=C(c1cc(F)c(OC)c(C(=O)OC)c1)c1cc(F)c(OC)c(C(=O)OC)c1 | 68.3 µM |  |  | selectivity ratio [8]: 35.9; EC50 [9]: 1.9 µM
9 | CCC(=O)CCCC=C(c1cc(Cl)c(OC)c(C(=O)OC)c1)c1cc(Cl)c(OC)c(C(=O)OC)c1 | 24.6 µM | 1 µM |  | selectivity ratio [8]: 8.8; EC50 [9]: 2.8 µM
10 | COC(=O)c1cc(C(=CCCCCCl)c2cc(Cl)c(OC)c(C(=O)OC)c2)cc(Cl)c1OC | > 316 µM |  |  | EC50 [9]: 50.5 µM; IC50 [10]: Not Active
11 | COC(=O)c1cc(C(=CCCc2ccccc2)c2cc(Br)c(OC)c(C(=O)OC)c2)cc(Br)c1OC | 31.5 µM |  | Not Active | 
